According to ChEMBL document CHEMBL1152599, “Synthesis and in vitro activities of new anticancer duplex drugs linking 2'-deoxy-5-fluorouridine (5-FdU) with 3'-C-ethynylcytidine (ECyd) via a phosphodiester bonding” (2009):

Experiments:
Type in all cases: functional
HL-60 = test: Anticancer activity against human HL-60(TB) cells after 48 hrs by sulforhodamine B assay; conditions: HL-60, 48 h
Summary of the method: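 NCI 60-cell-line anticancer screen. Drugs tested at a minimum of five concentrations at 10-fold dilutions with 48 h exposure. Cell growth estimated by sulforhodamine B protein assay. GI50 is log10 of the molar concentration giving 50% growth inhibition, read from the screening data sheet, dose-response curves and mean graphs.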

SK-OV-3 = test: Anticancer activity against human SKOV3 cells after 48 hrs by sulforhodamine B assay; conditions: SK-OV-3, 48 h
Summary of the method: (§1)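 NCI 60-cell-line anticancer screen. Each compound is tested at a minimum of five concentrations in 10-fold dilutions with 48 h drug exposure. Cell viability/growth is estimated by sulforhodamine B protein staining. GI50 is the log10 molar concentration giving 50% growth inhibition, read from the dose-response curves and mean graphs of the NCI data screening report. TGI was taken from double screens.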

OVCAR-4 = test: Anticancer activity against human OVCAR4 cells after 48 hrs by sulforhodamine B assay; conditions: OVCAR-4, 48 h; summary of the method: as §1
SN12C = test: Anticancer activity against human SN12C cells after 48 hrs by sulforhodamine B assay; summary of the method: as §1
IGROV-1 = test: Anticancer activity against human IGROV1 cells after 48 hrs by sulforhodamine B assay; conditions: IGROV-1, 48 h; summary of the method: as §1
MDA-N = test: Anticancer activity against human MDA-N cells after 48 hrs by sulforhodamine B assay; summary of the method: as §1
SK-MEL-5 = test: Anticancer activity against human SK-MEL-5 cells after 48 hrs by sulforhodamine B assay; conditions: SK-MEL-5, 48 h; summary of the method: as §1
UO-31 = test: Anticancer activity against human UO31 cells after 48 hrs by sulforhodamine B assay; conditions: UO-31, 48 h
Summary of the method: (§2)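 Tested in the NCI 60-human-tumour-cell-line screen. Compounds were applied at a minimum of five concentrations in 10-fold dilutions with 48 h exposure. Cell growth was estimated by sulforhodamine B protein staining. GI50 (log10 of molar concentration giving 50% growth inhibition) and TGI were read from the data sheets, dose-response curves and mean graphs. Some cell lines were screened twice.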

UACC-257 = test: Anticancer activity against human UACC257 cells after 48 hrs by sulforhodamine B assay; conditions: UACC-257, 48 h; summary of the method: as §2
MOLT-4 = test: Anticancer activity against human MOLT4 cells after 48 hrs by sulforhodamine B assay; conditions: MOLT-4, 48 h; summary of the method: as §1
DU-145 = test: Anticancer activity against human DU145 cells after 48 hrs by sulforhodamine B assay; conditions: DU-145, 48 h; summary of the method: as §1
MDA-MB-435 = test: Anticancer activity against human MDA-MB-435 cells after 48 hrs by sulforhodamine B assay; conditions: MDA-MB-435, 48 h; summary of the method: as §1
EKVX = test: Anticancer activity against human EKVX cells after 48 hrs by sulforhodamine B assay; summary of the method: as §1
CCRF-CEM = test: Anticancer activity against human CCRF-CEM cells after 48 hrs by sulforhodamine B assay; summary of the method: as §1
OVCAR-3 = test: Anticancer activity against human OVCAR-3 cells after 48 hrs by sulforhodamine B assay; conditions: OVCAR-3, 48 h; summary of the method: as §1
A549 = test: Anticancer activity against human A549 cells after 48 hrs by sulforhodamine B assay; conditions: A549, 48 h; summary of the method: as §1
NCI/ADR-RES = test: Anticancer activity against human NCI/ADR-RES cells after 48 hrs by sulforhodamine B assay; summary of the method: as §1
SK-MEL-28 = test: Anticancer activity against human SK-MEL-28 cells after 48 hrs by sulforhodamine B assay; conditions: SK-MEL-28, 48 h; summary of the method: as §1
OVCAR-8 = test: Anticancer activity against human OVCAR8 cells after 48 hrs by sulforhodamine B assay; conditions: OVCAR-8, 48 h; summary of the method: as §1
NCI-H226 = test: Anticancer activity against human NCI-H226 cells after 48 hrs by sulforhodamine B assay; conditions: NCI-H226, 48 h; summary of the method: as §1
K562 = test: Anticancer activity against human K562 cells after 48 hrs by sulforhodamine B assay; conditions: K562, 48 h; summary of the method: as §1
COLO 205 = test: Anticancer activity against human COLO205 cells after 48 hrs by sulforhodamine B assay; conditions: COLO 205, 48 h; summary of the method: as §1
HCC 2998 = test: Anticancer activity against human HCC2998 cells after 48 hrs by sulforhodamine B assay; conditions: HCC 2998, 48 h; summary of the method: as §1
HOP-62 = test: Anticancer activity against human HOP62 cells after 48 hrs by sulforhodamine B assay; conditions: HOP-62, 48 h; summary of the method: as §1
SW-620 = test: Anticancer activity against human SW620 cells after 48 hrs by sulforhodamine B assay; conditions: SW-620, 48 h; summary of the method: as §2
U-251 = test: Anticancer activity against human U251 cells after 48 hrs by sulforhodamine B assay; conditions: U-251, 48 h; summary of the method: as §2
NCI-H522 = test: Anticancer activity against human NCI-H522 cells after 48 hrs by sulforhodamine B assay; conditions: NCI-H522, 48 h; summary of the method: as §1
MCF7 = test: Anticancer activity against human MCF7 cells after 48 hrs by sulforhodamine B assay; conditions: MCF7, 48 h; summary of the method: as §1
NCI-H460 = test: Anticancer activity against human NCI-H460 cells after 48 hrs by sulforhodamine B assay; conditions: NCI-H460, 48 h; summary of the method: as §1
[1] = Anticancer activity against human Hs 578T cells after 48 hrs by sulforhodamine B assay; summary of the method: as §1
ACHN = test: Anticancer activity against human ACHN cells after 48 hrs by sulforhodamine B assay; summary of the method: as §1
CAKI-1 = test: Anticancer activity against human Caki1 cells after 48 hrs by sulforhodamine B assay; conditions: CAKI-1, 48 h; summary of the method: as §1
NCI-H322M = test: Anticancer activity against human NCI-H322M cells after 48 hrs by sulforhodamine B assay; summary of the method: as §1
PC-3 = test: Anticancer activity against human PC3 cells after 48 hrs by sulforhodamine B assay; conditions: PC-3, 48 h; summary of the method: as §1
[2] = Anticancer activity against human […] cells after 48 hrs by sulforhodamine B assay; summary of the method: as §1
SR = test: Anticancer activity against human SR cells after 48 hrs by sulforhodamine B assay; summary of the method: as §2
BT-549 = test: Anticancer activity against human BT549 cells after 48 hrs by sulforhodamine B assay; conditions: BT-549, 48 h; summary of the method: as §1
MDA-MB-231 = test: Anticancer activity against human MDA-MB-231 cells after 48 hrs by sulforhodamine B assay; conditions: MDA-MB-231, 48 h; summary of the method: as §1
RXF 393 = test: Anticancer activity against human RXF393 cells after 48 hrs by sulforhodamine B assay; conditions: RXF 393, 48 h; summary of the method: as §1
OVCAR-5 = test: Anticancer activity against human OVCAR5 cells after 48 hrs by sulforhodamine B assay; conditions: OVCAR-5, 48 h; summary of the method: as §1
786-0 = test: Anticancer activity against human 786-0 cells after 48 hrs by sulforhodamine B assay; conditions: 786-0, 48 h; summary of the method: as §1
SF-539 = test: Anticancer activity against human SF539 cells after 48 hrs by sulforhodamine B assay; conditions: SF-539, 48 h; summary of the method: as §1
LOX IMVI = test: Anticancer activity against human LOXIMVI cells after 48 hrs by sulforhodamine B assay; summary of the method: as §1
UACC-62 = test: Anticancer activity against human UACC62 cells after 48 hrs by sulforhodamine B assay; conditions: UACC-62, 48 h; summary of the method: as §2
HCT-116 = test: Anticancer activity against human HCT116 cells after 48 hrs by sulforhodamine B assay; conditions: HCT-116, 48 h; summary of the method: as §1
A498 = test: Anticancer activity against human A498 cells after 48 hrs by sulforhodamine B assay; conditions: A498, 48 h; summary of the method: as §1
HCT-15 = test: Anticancer activity against human HCT15 cells after 48 hrs by sulforhodamine B assay; conditions: HCT-15, 48 h; summary of the method: as §1
M14 = test: Anticancer activity against human M14 cells after 48 hrs by sulforhodamine B assay; conditions: M14, 48 h; summary of the method: as §1
T47D = test: Anticancer activity against human T47D cells after 48 hrs by sulforhodamine B assay; summary of the method: as §2
SK-MEL-2 = test: Anticancer activity against human SK-MEL-2 cells after 48 hrs by sulforhodamine B assay; conditions: SK-MEL-2, 48 h; summary of the method: as §1
SF-295 = test: Anticancer activity against human SF295 cells after 48 hrs by sulforhodamine B assay; conditions: SF-295, 48 h; summary of the method: as §1
SNB-75 = test: Anticancer activity against human SNB75 cells after 48 hrs by sulforhodamine B assay; conditions: SNB-75, 48 h; summary of the method: as §2
KM12 = test: Anticancer activity against human KM12 cells after 48 hrs by sulforhodamine B assay; conditions: KM12, 48 h; summary of the method: as §1
HOP-92 = test: Anticancer activity against human HOP92 cells after 48 hrs by sulforhodamine B assay; conditions: HOP-92, 48 h; summary of the method: as §1
HT-29 = test: Anticancer activity against human HT-29 cells after 48 hrs by sulforhodamine B assay; conditions: HT-29, 48 h; summary of the method: as §1
TK-10 = test: Anticancer activity against human TK10 cells after 48 hrs by sulforhodamine B assay; conditions: TK-10, 48 h; summary of the method: as §2
SF-268 = test: Anticancer activity against human SF268 cells after 48 hrs by sulforhodamine B assay; conditions: SF-268, 48 h; summary of the method: as §1
SNB-19 = test: Anticancer activity against human SNB19 cells after 48 hrs by sulforhodamine B assay; conditions: SNB-19, 48 h; summary of the method: as §1
NCI-H23 = test: Anticancer activity against human NCI-H23 cells after 48 hrs by sulforhodamine B assay; conditions: NCI-H23, 48 h; summary of the method: as §1
Malme-3M = test: Anticancer activity against human MALME-3M cells after 48 hrs by sulforhodamine B assay; summary of the method: as §1

## O=c1[nH]c(=O)n([C@H]2C[C@H](O)[C@@H](CO)O2)cc1F [FLOXURIDINE]
HL-60
  GI50: 200 nM
SK-OV-3
  GI50: 2000 nM
OVCAR-4
  GI50: 10000 nM
SN12C
  GI50: 200 nM
IGROV-1
  GI50: 2510 nM
MDA-N
  GI50: 1260 nM
SK-MEL-5
  GI50: 200 nM
UO-31
  GI50: 126 nM
UACC-257
  GI50: 3160 nM
MOLT-4
  GI50: 39.8 nM
DU-145
  GI50: 251 nM
MDA-MB-435
  GI50: 3160 nM
EKVX
  GI50: 10000 nM
CCRF-CEM
  GI50: 6.31 nM
OVCAR-3
  GI50: 2510 nM
A549
  GI50: 12.6 nM
NCI/ADR-RES
  GI50: 1260 nM
SK-MEL-28
  GI50: 2000 nM
OVCAR-8
  GI50: 126 nM
NCI-H226
  GI50: 10000 nM
K562
  GI50: 794 nM
COLO 205
  GI50: 1580 nM
HCC 2998
  GI50: 1 nM
HOP-62
  GI50: 25.1 nM
SW-620
  GI50: 10000 nM
U-251
  GI50: 126 nM
NCI-H522
  GI50: 2510 nM
MCF7
  GI50: 6.31 nM
NCI-H460
  GI50: 2 nM
[1]
  GI50: 3980 nM
ACHN
  GI50: 31.6 nM
CAKI-1
  GI50: 31.6 nM
NCI-H322M
  GI50: 501 nM
PC-3
  GI50: 316 nM
[2]
  GI50: 794 nM
SR
  GI50: 12.6 nM
BT-549
  GI50: 1000 nM
MDA-MB-231
  GI50: 3980 nM
RXF 393
  GI50: 3980 nM
OVCAR-5
  GI50: 6310 nM
786-0
  GI50: 100 nM
SF-539
  GI50: 3.98 nM
LOX IMVI
  GI50: 25.1 nM
UACC-62
  GI50: 39.8 nM
HCT-116
  GI50: 126 nM
A498
  GI50: 1260 nM
HCT-15
  GI50: 2000 nM
M14
  GI50: 158 nM
T47D
  GI50: 1260 nM
SK-MEL-2
  GI50: 10000 nM
SF-295
  GI50: 39.8 nM
SNB-75
  GI50: 200 nM
KM12
  GI50: 6310 nM
HOP-92
  GI50: 794 nM
HT-29
  GI50: 2510 nM
TK-10
  GI50: 5010 nM
SF-268
  GI50: 12.6 nM
SNB-19
  GI50: 2000 nM
NCI-H23
  GI50: 501 nM
Malme-3M
  GI50: 7940 nM
